The text below walks through data of ChEMBL document CHEMBL1139655, “Antimicrobial beta-peptoids by a block synthesis approach” (2006).

Converted amounts (≈) assume the structure as drawn.

In this assay the test system is Escherichia coli. Kind of assay: Antimicrobial activity against Escherichia coli ATCC 25922. Type of assay: functional. A digest of the protocol:
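Broth microdilution in trypticase soy broth; 2-fold serial dilutions giving final 512 to 1 µg/mL. Inoculum E. coli ATCC 25922 in TSB, final […] as printed. Incubated 37 °C for 24 h in plate reader, OD600 read every 20 min. MIC taken as lowest concentration preventing growth at 24 h.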

Regarding `CC(=O)NCCC(=O)N(CCC(=O)N(CCCCN)CCC(=O)NCCC(=O)N(CCC(=O)N(CCCCN)CCC(=O)N[C@@H](CCCCN)C(N)=O)CC(C)C)CC(C)C`, the MIC is above 512 µg/mL.
With `CC(=O)N(CCC(=O)N(CCN)CCC(=O)N(CCN)CCC(=O)N(CCC(=O)N(CCN)CCC(=O)N(CCN)CCC(=O)N[C@@H](CCCCN)C(N)=O)CC(C)C)CC(C)C` the figure was above 512 µg/mL; with `CC(=O)N(CCC(=O)N(CCCN(C)C)CCC(=O)N(CCC(=O)N(CCC(=O)N(CCCN(C)C)CCC(=O)N(CCC(=O)N(CCC(=O)N(CCCN(C)C)CCC(=O)N(CCC(=O)N[C@@H](CCCCN)C(N)=O)CC(C)C)Cc1ccccc1)CC(C)C)Cc1ccccc1)CC(C)C)Cc1ccccc1`, 128 µg/mL (≈ 84.1 µM); with `CC(=O)N(CCC(=O)N(CCCN(C)C)CCC(=O)N(CCC(=O)N(CCC(=O)N(CCCN(C)C)CCC(=O)N(CCC(=O)N(CCC(=O)N(CCCN(C)C)CCC(=O)N(CCC(=O)N(CCC(=O)N(CCCN(C)C)CCC(=O)N(CCC(=O)N(CCC(=O)N(CCCN(C)C)CCC(=O)N(CCC(=O)N(CCC(=O)N(CCCN(C)C)CCC(=O)N(CCC(=O)N[C@@H](CCCCN)C(N)=O)CC(C)C)Cc1ccccc1)CC(C)C)Cc1ccccc1)CC(C)C)Cc1ccccc1)CC(C)C)Cc1ccccc1)CC(C)C)Cc1ccccc1)CC(C)C)Cc1ccccc1`, 128 µg/mL (≈ 44.8 µM).
`CC(=O)NCCC(=O)N(CCC(=O)N(CCN)CCC(=O)NCCC(=O)N(CCC(=O)N(CCN)CCC(=O)NCCC(=O)N(CCC(=O)N(CCN)CCC(=O)NCCC(=O)N(CCC(=O)N(CCN)CCC(=O)NCCC(=O)N(CCC(=O)N(CCN)CCC(=O)NCCC(=O)N(CCC(=O)N(CCN)CCC(=O)NCCC(=O)N(CCC(=O)N(CCN)CCC(=O)N[C@@H](CCCCN)C(N)=O)CC(C)C)CC(C)C)CC(C)C)CC(C)C)CC(C)C)CC(C)C)CC(C)C` gave an MIC of 128 µg/mL (≈ 53.9 µM).
With `CC(=O)N(CCC(=O)N(CCC(=O)N(CCN)CCC(=O)N(CCC(=O)N(CCC(=O)N(CCN)CCC(=O)N(CCC(=O)N(CCC(=O)N(CCN)CCC(=O)N(CCC(=O)N(CCC(=O)N(CCN)CCC(=O)N[C@@H](CCCCN)C(N)=O)CC(C)C)CC(C)C)CC(C)C)CC(C)C)CC(C)C)CC(C)C)CC(C)C)CC(C)C` the figure was 256 µg/mL (≈ 154 µM).
With `CC(=O)NCCC(=O)N(CCC(=O)N(CCCN(C)C)CCC(=O)NCCC(=O)N(CCC(=O)N(CCCN(C)C)CCC(=O)NCCC(=O)N(CCC(=O)N(CCCN(C)C)CCC(=O)NCCC(=O)N(CCC(=O)N(CCCN(C)C)CCC(=O)NCCC(=O)N(CCC(=O)N(CCCN(C)C)CCC(=O)NCCC(=O)N(CCC(=O)N(CCCN(C)C)CCC(=O)NCCC(=O)N(CCC(=O)N(CCCN(C)C)CCC(=O)NCCC(=O)N(CCC(=O)N(CCCN(C)C)CCC(=O)N[C@@H](CCCCN)C(N)=O)CC(C)C)CC(C)C)CC(C)C)CC(C)C)CC(C)C)CC(C)C)CC(C)C)CC(C)C` the figure was above 512 µg/mL; with `CC(=O)N(CCC(=O)N(CCCN(C)C)CCC(=O)N(CCC(=O)N(CCC(=O)N(CCCN(C)C)CCC(=O)N(CCC(=O)N(CCC(=O)N(CCCN(C)C)CCC(=O)N(CCC(=O)N(CCC(=O)N(CCCN(C)C)CCC(=O)N(CCC(=O)N(CCC(=O)N(CCCN(C)C)CCC(=O)N(CCC(=O)N[C@@H](CCCCN)C(N)=O)CC(C)C)Cc1ccccc1)CC(C)C)Cc1ccccc1)CC(C)C)Cc1ccccc1)CC(C)C)Cc1ccccc1)CC(C)C)Cc1ccccc1`, 128 µg/mL (≈ 53.1 µM); with `CC(=O)N(CCC(=O)N(CCC(=O)N(CCN)CCC(=O)N(CCC(=O)N(CCC(=O)N(CCN)CCC(=O)N(CCC(=O)N(CCC(=O)N(CCN)CCC(=O)N(CCC(=O)N(CCC(=O)N(CCN)CCC(=O)N(CCC(=O)N(CCC(=O)N(CCN)CCC(=O)N[C@@H](CCCCN)C(N)=O)CC(C)C)CC(C)C)CC(C)C)CC(C)C)CC(C)C)CC(C)C)CC(C)C)CC(C)C)CC(C)C)CC(C)C`, 256 µg/mL (≈ 126 µM).
As to `CC(=O)N(CCC(=O)N(CCC(=O)N(CCCN(C)C)CCC(=O)N(CCC(=O)N(CCC(=O)N(CCCN(C)C)CCC(=O)N(CCC(=O)N(CCC(=O)N(CCCN(C)C)CCC(=O)N[C@@H](CCCCN)C(N)=O)CC(C)C)Cc1ccccc1)CC(C)C)Cc1ccccc1)CC(C)C)Cc1ccccc1`, the minimum inhibitory concentration (MIC) came to 512 µg/mL (≈ 337 µM).
With `CC(=O)NCCC(=O)N(CCC(=O)N(CCN)CCC(=O)NCCC(=O)N(CCC(=O)N(CCN)CCC(=O)NCCC(=O)N(CCC(=O)N(CCN)CCC(=O)NCCC(=O)N(CCC(=O)N(CCN)CCC(=O)NCCC(=O)N(CCC(=O)N(CCN)CCC(=O)N[C@@H](CCCCN)C(N)=O)CC(C)C)CC(C)C)CC(C)C)CC(C)C)CC(C)C` the figure was 256 µg/mL (≈ 146 µM); with `CC(=O)N(CCC(=O)N(CCC(=O)N(CCCCN)CCC(=O)N[C@@H](CCCCN)C(N)=O)CC(C)C)CC(C)C`, above 512 µg/mL.
With `CC(=O)N(CCC(=O)N(CCC(=O)N(CCCCN)CCC(=O)N(CCC(=O)N(CCC(=O)N(CCCCN)CCC(=O)N[C@@H](CCCCN)C(N)=O)CC(C)C)CC(C)C)CC(C)C)CC(C)C` the figure was above 512 µg/mL; with `CC(=O)N(CCC(=O)N(CCC(=O)N(CCCCN)CCC(=O)N(CCC(=O)N(CCC(=O)N(CCCCN)CCC(=O)N(CCC(=O)N(CCC(=O)N(CCCCN)CCC(=O)N[C@@H](CCCCN)C(N)=O)CC(C)C)CC(C)C)CC(C)C)CC(C)C)CC(C)C)CC(C)C`, above 512 µg/mL; with `CC(=O)N(CCC(=O)N(CCC(=O)N(CCN)CCC(=O)N(CCC(=O)N(CCC(=O)N(CCN)CCC(=O)N(CCC(=O)N(CCC(=O)N(CCN)CCC(=O)N[C@@H](CCCCN)C(N)=O)CC(C)C)CC(C)C)CC(C)C)CC(C)C)CC(C)C)CC(C)C`, above 512 µg/mL.
`CC(=O)NCCC(=O)N(CCC(=O)N(CCCCN)CCC(=O)NCCC(=O)N(CCC(=O)N(CCCCN)CCC(=O)NCCC(=O)N(CCC(=O)N(CCCCN)CCC(=O)N[C@@H](CCCCN)C(N)=O)CC(C)C)CC(C)C)CC(C)C` returned a minimum inhibitory concentration (MIC) of 512 µg/mL (≈ 424 µM).
With `CC(=O)N(CCC(=O)N(CCC(=O)N(CCCN(C)C)CCC(=O)N(CCC(=O)N(CCC(=O)N(CCCN(C)C)CCC(=O)N(CCC(=O)N(CCC(=O)N(CCCN(C)C)CCC(=O)N(CCC(=O)N(CCC(=O)N(CCCN(C)C)CCC(=O)N[C@@H](CCCCN)C(N)=O)CC(C)C)Cc1ccccc1)CC(C)C)Cc1ccccc1)CC(C)C)Cc1ccccc1)CC(C)C)Cc1ccccc1` the figure was 128 µg/mL (≈ 65.1 µM).
With `CC(=O)N(CCC(=O)N(CCC(=O)N(CCCN(C)C)CCC(=O)N(CCC(=O)N(CCC(=O)N(CCCN(C)C)CCC(=O)N(CCC(=O)N(CCC(=O)N(CCCN(C)C)CCC(=O)N(CCC(=O)N(CCC(=O)N(CCCN(C)C)CCC(=O)N(CCC(=O)N(CCC(=O)N(CCCN(C)C)CCC(=O)N[C@@H](CCCCN)C(N)=O)CC(C)C)Cc1ccccc1)CC(C)C)Cc1ccccc1)CC(C)C)Cc1ccccc1)CC(C)C)Cc1ccccc1)CC(C)C)Cc1ccccc1` the figure was 128 µg/mL (≈ 53.1 µM).
With `CC(=O)NCCC(=O)N(CCC(=O)N(CCCN(C)C)CCC(=O)NCCC(=O)N(CCC(=O)N(CCCN(C)C)CCC(=O)NCCC(=O)N(CCC(=O)N(CCCN(C)C)CCC(=O)NCCC(=O)N(CCC(=O)N(CCCN(C)C)CCC(=O)NCCC(=O)N(CCC(=O)N(CCCN(C)C)CCC(=O)N[C@@H](CCCCN)C(N)=O)CC(C)C)CC(C)C)CC(C)C)CC(C)C)CC(C)C` the figure was above 512 µg/mL.
In turn, `CC(=O)NCCC(=O)N(CCC(=O)N(CCN)CCC(=O)NCCC(=O)N(CCC(=O)N(CCN)CCC(=O)NCCC(=O)N(CCC(=O)N(CCN)CCC(=O)NCCC(=O)N(CCC(=O)N(CCN)CCC(=O)NCCC(=O)N(CCC(=O)N(CCN)CCC(=O)NCCC(=O)N(CCC(=O)N(CCN)CCC(=O)NCCC(=O)N(CCC(=O)N(CCN)CCC(=O)NCCC(=O)N(CCC(=O)N(CCN)CCC(=O)N[C@@H](CCCCN)C(N)=O)CC(C)C)CC(C)C)CC(C)C)CC(C)C)CC(C)C)CC(C)C)CC(C)C)CC(C)C` gave a minimum inhibitory concentration (MIC) of 256 µg/mL (≈ 95.3 µM).
With `CC(=O)NCCC(=O)N(CCC(=O)N(CCCN(C)C)CCC(=O)NCCC(=O)N(CCC(=O)N(CCCN(C)C)CCC(=O)NCCC(=O)N(CCC(=O)N(CCCN(C)C)CCC(=O)NCCC(=O)N(CCC(=O)N(CCCN(C)C)CCC(=O)NCCC(=O)N(CCC(=O)N(CCCN(C)C)CCC(=O)NCCC(=O)N(CCC(=O)N(CCCN(C)C)CCC(=O)NCCC(=O)N(CCC(=O)N(CCCN(C)C)CCC(=O)N[C@@H](CCCCN)C(N)=O)CC(C)C)CC(C)C)CC(C)C)CC(C)C)CC(C)C)CC(C)C)CC(C)C` the figure was above 512 µg/mL.
